Like-named read-outs stand apart in the source and are kept apart here.
How the values were obtained:
InhA [1] = biological target: T1, InhA (Mycobacterium tuberculosis, UniProt P9WGR1); assay: [32P]-NAD+ direct dissociation kinetics; format: binding; settings: 32P-NAD+ direct dissociation method
In short: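 InhA expressed in E. coli BL21(DE3) pLysS and purified by Ni2+-NTA and size exclusion. Ternary complex formed with 15 μM InhA, 20 μM NAD+ plus [32P]-NAD+, and 200 μM inhibitor in 30 mM PIPES pH 6.8, 150 mM NaCl, 1 mM EDTA. Spin column removed free ligand; rapid dilution into buffer started dissociation. Timed aliquots ultrafiltered (10 kDa). Run at 20 °C, or 25 °C for two compounds. kon,overall from koff via Equation 5.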

InhA [2] = biological target: T1, InhA; assay: Progress curve analysis of InhA inhibition; format: biochemical; settings: for k5: EI to EI*; for k6: EI* to EI; for tR: residence time from progress curve analysis; for kon, overall: (k5+k6)/Ki^app
M. tuberculosis = assay: MIC determination, microplate Alamar Blue assay; format: cell-based; settings: 37 °C, 6 days + 24 h
InhA [3] = biological target: T1, InhA; assay: Second-harmonic generation; format: binding; settings: 10 μM compound
[4] = 20 °C, calculated from Ki^app, Ki^*app, k6
[5] = read-out: Ki^*app, 20 °C, final EI* complex
[6] = read-out: Ki^app, 20 °C, initial EI complex

T1 sequence (P9WGR1 whole entry, looked up): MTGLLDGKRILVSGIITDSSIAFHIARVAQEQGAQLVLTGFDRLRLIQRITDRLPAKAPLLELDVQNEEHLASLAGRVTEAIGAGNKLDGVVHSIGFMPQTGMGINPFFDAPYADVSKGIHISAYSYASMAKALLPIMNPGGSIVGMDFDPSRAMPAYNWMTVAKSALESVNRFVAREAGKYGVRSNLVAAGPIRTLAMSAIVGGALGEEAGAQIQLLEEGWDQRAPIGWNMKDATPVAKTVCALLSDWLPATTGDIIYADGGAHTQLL

SMILES	tR direct dissociation (InhA [1]; 20 °C) [min]	k5 (InhA [2]; [4]) [min⁻¹]	k6 (InhA [2]; 20 °C) [min⁻¹]	tR (InhA [2]; 20 °C) [min]	Ki (InhA [2]; Ki^*app, 20 °C, final EI* complex) [nM]	Ki (InhA [2]; Ki^app, 20 °C, initial EI complex) [nM]	kon (InhA [2]; read-out: kon, overall) [M⁻¹ s⁻¹]	tR direct dissociation (InhA [1]; 25 °C) [min]	k5 (InhA [2]; 25 °C, calculated) [min⁻¹]	k6 (InhA [2]; 25 °C) [min⁻¹]	tR (InhA [2]; 25 °C) [min]	MIC (M. tuberculosis) [µg/mL]	kon, overall (InhA [2]; 20 °C) [M⁻¹ s⁻¹]	Ki (InhA [2]; [5]) [nM]	Ki (InhA [2]; [6]) [nM]	time course of SHG conformational change (InhA [3]; 30-min time course)	increase in SHG intensity (InhA [3]; 30 min after addition, His-tagged InhA, N = 4, mean ± SE) [%]
CCCCCCc1ccc(Oc2ccccc2F)c(O)c1 [PT113]	31 ± 5	0.18	0.026 ± 0.004	38 ± 5	27 ± 1	220 ± 6	16000										
Cc1ccccc1Oc1ccc(Cn2cc(-c3ccccc3)nn2)cc1O [PT163]								114 ± 18	3.20	0.0092 ± 0.002	113 ± 28						
CCCCCCc1ccc(Oc2ccccc2Cl)c(O)c1 [PT91]	148 ± 13	0.12	0.013 ± 0.005	90 ± 37								1.56	41700	5 ± 2	52 ± 25		
CCCCCCc1ccc(Oc2ccccc2C)c(O)c1 [PT70]	40 ± 4	0.23	0.036 ± 0.010	30 ± 7								3.13	20000	29 ± 4	210 ± 34		
CCCCCCc1ccc(Oc2ccccc2C#N)c(O)c1 [PT119]	47 ± 4	5.0	0.020 ± 0.0040	50 ± 0.4								2.5	8330	40 ± 1	10000 ± 2000	require a longer time to reach a plateau compared to PT155	13.1± 0.8

From paper PMC5357606 (Journal of the American Chemical Society, 2017)
